Calls of active or inactive are those of the source. No cut-off for these calls is given here.
Legend:
[1] = test system: HL-60; test: Cell cycle arrest in HL60 cells by accumulation in G2/M phase; type: functional, cell-based; details: Homo sapiens
Outline: (§1)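 HL60 cells (RPMI 1640, 10% FCS, 2 mM glutamine, 37 °C, 5% CO2) exposed to graded concentrations for 24 h; compound in DMSO diluted in complete medium, DMSO vehicle controls. Nuclei isolated, kept at 4 °C in dark, stained with 50 µg/mL propidium iodide just before flow cytometry; DNA profiles give G0/G1, S, G2/M fractions. Mean ± SEM of three determinations.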

[2] = test system: HL-60; test: Induction of cell death in HL60 cells at 50 uM after 24 hrs relative to control; type: functional, Homo sapiens
Outline: (§2)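 Compound was dissolved in DMSO and diluted into complete medium; controls received matching DMSO. Cell death was scored by propidium iodide flow cytometry and by trypan blue exclusion. One experiment is shown, repeated three times.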

[3] = Antitumor activity against CNS cell lines of the NCI60 panel; type: functional; details: Homo sapiens
Outline: (§3)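 Run by NCI in the 60-cell-line panel (details in Supporting Information). Highest concentration 10^-4 M unless noted (one case 10-2.6 M). Values expressed as -log molar concentration giving 50% growth inhibition (pGI50), total cytostasis (pTGI) or 50% cell kill (pLC50); only values >4.00 reported; mean graph midpoint is the calculated panel mean.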

[4] = Antitumor activity against ovarian cell lines of the NCI60 panel; type: functional; details: Homo sapiens; outline: as §3
[5] = Antitumor activity against renal cell lines of the NCI60 panel; type: functional, Homo sapiens; details: Homo sapiens, renal; outline: as §3
[6] = Antitumor activity against colon cell lines of the NCI60 panel; type: functional; details: Homo sapiens; outline: as §3
[7] = Antitumor activity against leukemia cell lines of the NCI60 panel; type: functional; details: Homo sapiens; outline: as §3
[8] = Antitumor activity against breast cell lines of the NCI60 panel; type: functional; details: Homo sapiens; outline: as §3
[9] = Antitumor activity against melanoma cell lines of the NCI60 panel; type: functional; details: Homo sapiens; outline: as §3
[10] = test system: HL-60; test: Induction of cell death in HL60 cells at 25 uM after 48 hrs relative to control; type: functional, Homo sapiens; outline: as §2
[11] = test system: HL-60; test: Induction of cell death in HL60 cells at 50 uM within 3 hrs relative to control; type: functional, Homo sapiens; outline: as §2
[12] = Antitumor activity against prostate cell lines of the NCI60 panel; type: functional; details: Homo sapiens; outline: as §3
[13] = test system: HL-60; test: Cell cycle arrest in HL60 cells by accumulation in G2/M phase at 25 uM after 24 hrs
[14] = test system: HL-60; test: Reduction in S phase of cell cycle arrest in HL60 cells; type: functional, cell-based; details: Homo sapiens; outline: as §1
[15] = test system: HL-60; test: Increase in p27 level in HL60 cells at 25 uM after 24 hrs; type: functional, cell-based; details: Homo sapiens
Outline: (§4)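 HL60 cells held 24 h with or without 25 µM compound (DMSO vehicle); cellular proteins extracted and p21 and p27 detected by Western blotting with specific antibodies. Repeated at least twice.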

[16] = test system: HL-60; test: Reduction in G0/G1 phase of cell cycle arrest in HL60 cells; type: functional, cell-based; details: Homo sapiens; outline: as §1
[17] = test system: HL-60; test: Mitochondrial potential in HL60 cells assessed as decrease in mitochondrial membrane potential by DiOC6 staining at 25 uM after 24 hrs; set-up: scale not given: the % may be the effect or the level left
[18] = test system: NSCLC; test: Antitumor activity against NSCLC cell lines of the NCI60 panel; type: functional; details: Homo sapiens; outline: as §3
[19] = test system: HL-60; test: Reduction in cell proliferation of HL60 cells at 25 uM after 48 hrs relative to control; type: functional, Homo sapiens; set-up: scale not given: the % may be the effect or the level left
Outline: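 HL60 cells in complete RPMI medium incubated with compound (DMSO-diluted; vehicle controls); total cell number counted by flow cytometry relative to control. One experiment shown, repeated three times.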

[20] = biological target: T1, S-adenosylmethionine decarboxylase proenzyme (Homo sapiens) (UniProt P17707); test: Inhibition of SAMDC in HL60 cells by release of radioactive CO2 from [14C-carboxyl]S-adenosylmethionine; details: HL-60
T1 sequence (whole entry): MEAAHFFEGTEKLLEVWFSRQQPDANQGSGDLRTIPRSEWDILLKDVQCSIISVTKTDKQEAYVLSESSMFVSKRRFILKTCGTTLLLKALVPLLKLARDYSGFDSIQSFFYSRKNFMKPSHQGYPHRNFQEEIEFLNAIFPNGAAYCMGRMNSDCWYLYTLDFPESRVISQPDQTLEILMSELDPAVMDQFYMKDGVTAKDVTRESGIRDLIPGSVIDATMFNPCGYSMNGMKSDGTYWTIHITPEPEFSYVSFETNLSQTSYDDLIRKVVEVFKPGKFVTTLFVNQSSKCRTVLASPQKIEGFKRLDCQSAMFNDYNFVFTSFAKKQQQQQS

[21] = test system: HL-60; test: Increase in p21 level in HL60 cells at 25 uM after 24 hrs; type: functional, cell-based; details: Homo sapiens; outline: as §4

Structure (SMILES): Cc1sc2nc(-c3ccccn3)c(/C=N/NC(=N)N)n2c1C
- Activity [1]: Dose-dependent effect
- Activity [2]: 100%
- GI50 [3]: 20.9 µM
- TGI ([3]; read-out: pTGI (converted)): 41.7 µM
- GI50 [4]: 18.6 µM
- TGI ([4]; read-out: pTGI (converted)): 37.2 µM
- GI50 [5]: 6.61 µM
- TGI ([5]; read-out: pTGI (converted)): 31.6 µM
- GI50 [6]: 18.2 µM
- TGI ([6]; read-out: pTGI (converted)): 40.7 µM
- GI50 [7]: 52.5 µM
- TGI ([7]; read-out: pTGI (converted)): 83.2 µM
- GI50 [8]: 22.9 µM
- TGI ([8]; read-out: pTGI (converted)): 41.7 µM
- GI50 [9]: 17 µM
- TGI ([9]; read-out: pTGI (converted)): 33.1 µM
- Activity [10]: 25%
- Activity [11]: 45%
- GI50 [12]: 22.4 µM
- TGI ([12]; read-out: pTGI (converted)): 57.5 µM
- Activity [13]: 52%
- Activity [14]: Active
- Activity [15]: Active
- Activity [16]: Active
- Activity [17]: 50%
- GI50 [18]: 18.2 µM
- TGI ([18]; read-out: pTGI (converted)): 37.2 µM
- Activity [19]: > 80%
- Activity [20]: inactive
- Activity [21]: Active

— ChEMBL document CHEMBL1138854, “Synthesis and antitumor activity of guanylhydrazones from 6-(2,4-dichloro-5-nitrophenyl)imidazo[2,1-b]thiazoles and 6-pyridylimidazo[2,1-b]thiazoles(1)” (2006)
